# Sampled rows, rich in hits. Any-hit rate of the full collection: about 1.9%.
# Rpn11 block – blocks the human proteasome subunit Rpn11 | O00487 | human 26S proteasome, Ub4-pepOG fluorescence polarization; 20S core pre-blocked with epoxomicin | inhibition, % at 20 µM | 360,000 compounds, 0.59% hits;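 active = inhibition at 20 µM, scaled to each plate's controls, above about 33%, limit read from the data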
# NadD block – NadD (S. aureus) enzyme inhibition | purified NadD enzyme, colorimetric absorbance read-out | inhibition, % at 20 µM | 360,000 compounds, 0.78% hits | AID 602399; in the data active = inhibition above about 26%
# ABHD5-PLIN5 inh – blocks binding of human ABHD5 to perilipin-5 | Split G. princeps luciferase complementation, luminescence, 4 h | Q00G26+Q8WTS1 | 360,000 compounds, 0.78% hits | AID 602281 | inhibition, % at 4 µM;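 active = inhibition above the mean inhibition across every tested compound plus 3 SD, cut at about 22% in these data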;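 note: 0% = DMSO only wells and the 100% control is not disclosed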
# Target sequence (Q00G26 whole entry, looked up): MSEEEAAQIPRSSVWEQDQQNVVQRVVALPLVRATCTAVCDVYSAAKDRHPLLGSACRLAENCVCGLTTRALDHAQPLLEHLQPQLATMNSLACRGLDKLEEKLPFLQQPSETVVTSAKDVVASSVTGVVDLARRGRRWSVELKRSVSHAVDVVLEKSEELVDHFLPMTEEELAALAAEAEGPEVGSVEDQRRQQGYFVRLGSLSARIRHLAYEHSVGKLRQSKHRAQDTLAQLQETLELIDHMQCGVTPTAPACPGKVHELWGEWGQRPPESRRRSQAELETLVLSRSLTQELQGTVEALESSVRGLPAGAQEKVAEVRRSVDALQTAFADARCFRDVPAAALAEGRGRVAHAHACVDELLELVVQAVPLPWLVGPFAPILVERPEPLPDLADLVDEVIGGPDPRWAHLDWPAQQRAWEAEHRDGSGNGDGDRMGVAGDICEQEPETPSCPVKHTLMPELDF
# Target sequence (Q8WTS1 whole entry, looked up): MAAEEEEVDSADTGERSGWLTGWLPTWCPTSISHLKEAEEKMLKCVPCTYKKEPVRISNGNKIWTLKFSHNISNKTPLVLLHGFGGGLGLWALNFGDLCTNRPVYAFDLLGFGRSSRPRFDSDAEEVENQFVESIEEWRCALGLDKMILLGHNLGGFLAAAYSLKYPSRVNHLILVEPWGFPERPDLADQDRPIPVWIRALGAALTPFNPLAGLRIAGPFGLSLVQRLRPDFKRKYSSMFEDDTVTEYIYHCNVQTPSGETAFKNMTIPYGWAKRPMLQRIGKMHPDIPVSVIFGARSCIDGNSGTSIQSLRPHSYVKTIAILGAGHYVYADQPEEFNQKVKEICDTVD
# Xi reactivation – activators of X-chromosome reactivation in mouse fibroblasts | XiGFP mouse fibroblasts, % GFP-positive cells imaging, 3 d; cells co-treated with 5-aza-dC sensitizer; scaled so ellipticine positive control = 100% | activation, % at 7.58 µM | 360,000 compounds, 0.055% hits | AID 743238;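 active = mean normalized replicate activation at least 10% and every replicate at or above 10%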;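 note: 0% = median of on-plate neutral control wells and 100% = ellipticine 6 µM median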
#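 Schedule: 3 d treatment, 15 min room-temperature fixation; system: 68-5-11 XiGFP fibroblast line; buffer or medium: DMEM plus 5-aza-dC sensitizer; control set: ellipticine 6 µM positive control; compound: one concentration, pinned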
# Rin1 Abl inh – blocks binding of human Rin1 to Abl; P00519+Q13671; TR-FRET Rin1/Abl binding, biochemical; 360,000 compounds, 0.4% hits; AID 588664; inhibition, % at 7.35 µM; in the data active = inhibition above about 5%, passing the limit was not always enough
# ABHD5-PLIN5 conf – confirmation of human ABHD5-PLIN5 interaction inhibitors; shares compounds with ABHD5-PLIN5 inh; biochemical ABHD5-PLIN5 interaction, luminescence; inhibition, % at 4 µM; 2,200 compounds, 67% hits; in the data active = inhibition above about 23%;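 note: 0% = DMSO vehicle wells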
# HNF4 split-luc – counter-screen for ABHD5-PLIN5 inhibitors: HNF4 split-luciferase. HNF4 dimerization, luminescence, biochemical. inhibition, % at 4 µM. shares compounds with ABHD5-PLIN5 inh. 2,200 compounds, 77% hits;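 active = mean inhibition across replicate wells exceeding the computed hit threshold, cut at about 13% in these data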;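 note: light from luciferase halves that rejoin when HNF4 fusion proteins dimerize; 0% = DMSO only wells and the 100% control is not given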
# NadD conf – NadD (S. aureus) inhibition, single concentration confirmation; shares compounds with NadD block; purified S. aureus NadD, colorimetric enzyme assay; inhibition, % at 20 µM; 2,000 compounds, 13% hits; in the data active = inhibition mostly above about 42%, no sharp cut-off; inactive = mostly below about 42%
# An asterisk follows results filed as active; · = no result shown.
SMILES,Rpn11 block,NadD block,ABHD5-PLIN5 inh,Xi reactivation,Rin1 Abl inh,NadD conf,others
O=C(Cc1ccccc1)N1C[C@@H]2[C@H](c3ccccc31)[C@@H](CO)N2Cc1ccccc1,·,·,·,0.3,·,·,
COC(=O)[C@H]1[C@H](CO)[C@H]2Cn3c(ccc(C4=CCCC4)c3=O)[C@@H]1N2CC1CCCC1,·,·,·,0.0,·,·,
CCN(CC)S(=O)(=O)c1ccc(N=Cc2c(O)n(-c3ccccc3)c(=O)[nH]c2=O)cc1,20.3,8.7,8.6,·,2.2,·,
COc1ccc(C#Cc2ccc([C@H]3[C@H](CO)N4CCCCN(C(=O)Cc5ccncc5)C[C@@H]34)cc2)cc1,·,·,·,0.0,·,·,
CC=Cc1ccc2n(c1=O)C[C@@H]1[C@@H](CO)[C@H](C(=O)O)[C@H]2N1S(=O)(=O)c1ccccc1C (mixture of isomers),·,·,·,0.5,·,·,
Cc1cccc(C)c1-n1nnnc1C(CCc1ccccc1)N1CCC2(CC1)C(=O)NCN2c1ccccc1 (stereo not given),2.5,40.8*,2.4,0.0,0.2,10.1,
CCN1/C(=C/C=C/C2=[N+](CC)c3ccccc3C2(C)C)C(C)(C)c2ccccc21,·,1.2,52.3*,0.4,-32.1,·,ABHD5-PLIN5 conf=27.9*;HNF4 split-luc=37.1*
Cc1cccc(C)c1-n1nnnc1C(c1cccc2ccccc12)N1CCC(n2c(=O)[nH]c3ccccc32)CC1 (stereo not given),4.6,38.4*,2.4,0.1,5.3,-3.3,
CCOC(=O)[C@]12Cc3c(cc(OC)c(OC)c3OC)[C@H]1N(C1CCCCC1)C(=O)c1ccccc12,·,5.4,39.4*,0.6,·,·,ABHD5-PLIN5 conf=19.6;HNF4 split-luc=32.2*
O=C(Cc1ccccc1)N1CC2(C1)[C@H](c1ccccc1)[C@@H](CO)N2Cc1cccc(F)c1,·,·,·,0.0,·,·,
C/C=C/c1ccc(C2[C@@H]3CN(C(=O)C4CC4)C[C@H]2N3)cc1 (stereo not given in full),·,·,·,0.0,·,·,
CC(=O)c1ccc2c(c1)C1C(Cl)C(Sc3ccccc3[N+](=O)[O-])CC1C(c1ccccc1[N+](=O)[O-])N2 (stereo not given),13.9,68.0*,7.4,·,-3.6,25.3,
Cc1cccc(S(=O)(=O)N2[C@@H]3Cn4c(ccc(-c5ccncc5)c4=O)[C@H]2[C@@H](C(=O)O)[C@@H]3CO)c1,·,·,·,0.3,·,·,
COC(=O)[C@H]1[C@H](CO)[C@H]2Cn3c(ccc(-c4cccc(OC)c4)c3=O)[C@@H]1N2C(=O)c1cnccn1,·,·,·,0.1,·,·,
O=C1NCN(c2ccccc2)C12CCN(C(c1cccc3ccccc13)c1nnnn1C1CCCCC1)CC2 (stereo not given),2.3,30.0*,-6.7,0.1,-0.9,7.8,
O=C(NCCCN1CC1)Nc1cccc2ccccc12,1.9,33.9*,6.0,0.2,1.6,10.9,
Fc1ccc2nc(-c3ccc(CN4CCC(n5nnc6ccccc65)CC4)cc3)c(-c3ccccc3)nc2c1,·,·,·,0.0,·,·,
COC(=O)[C@@H]1[C@@H](CO)[C@@H]2Cn3c(ccc(C4=CCCCC4)c3=O)[C@H]1N2C(=O)NC(C)C,·,·,·,0.2,·,·,
CC(=O)c1ccc2c(c1)C1C(Cl)C(Sc3ccccc3[N+](=O)[O-])CC1C(c1ccccc1)N2 (stereo not given),1.0,36.9*,1.4,·,-1.1,20.3,
Cc1cc(N(CCCl)CCCl)ccc1C=NNC(=O)Cc1cc(=O)oc2cc(O)ccc12,9.3,72.9*,6.3,-0.1,-1.4,58.6*,
C[n+]1c(-c2ccccc2)cc(CCCCc2cc(-c3ccccc3)[n+](C)c(-c3ccccc3)c2)cc1-c1ccccc1,6.9,40.1*,-1.8,0.1,-1.9,42.7,
CC(C)(O)/C=C/C(=O)C(C)(O)C1C(O)CC2(C)C3CC=C4C(C=C(O)C(=O)C4(C)C)C3(C)C(=O)CC12C (stereo not given),1.8,-2.6,42.1*,0.1,2.9,·,ABHD5-PLIN5 conf=67.8*;HNF4 split-luc=49.6*
Cc1cccc2nc(-c3ccccc3)c(-c3ccc(CN4CCC(n5c(=O)[nH]c6ccccc65)CC4)cc3)nc12,·,45.0*,3.1,-0.2,·,26.5,
N#Cc1ccc2nc(-c3ccc(CN4CCC(n5c(=O)[nH]c6ccccc65)CC4)cc3)c(-c3ccccc3)nc2c1,·,43.5*,16.1,0.0,·,25.7,
CCOC(=O)[C@]12Cc3cc(C)ccc3[C@H]1N(C1CCCCC1)C(=O)c1ccccc12,·,4.1,48.2*,0.1,·,·,ABHD5-PLIN5 conf=20.9;HNF4 split-luc=39.2*
SMILES,Rpn11 block,NadD block,ABHD5-PLIN5 inh,Xi reactivation,Rin1 Abl inh,NadD conf,others
CCOC(=O)[C@]12Cc3ccc(C)cc3[C@H]1N(C1CCCCC1)C(=O)c1ccccc12,·,-1.6,39.8*,0.0,·,·,ABHD5-PLIN5 conf=29.8*;HNF4 split-luc=21.1*
Cc1cccc(S(=O)(=O)N2[C@@H]3c4ccc(-c5ccccc5)c(=O)n4C[C@H]2[C@H](CO)[C@H]3C(=O)O)c1,·,·,·,0.1,·,·,
CCOC(=O)[C@]12Cc3ccc(C)cc3[C@H]1N(C1CCCCC1)C(=O)c1cc(OC)ccc12,·,2.5,43.1*,-0.1,·,·,ABHD5-PLIN5 conf=41.1*;HNF4 split-luc=46.3*
Nc1c(C(=O)OCC2CCCO2)c2nc3ccccc3nc2n1Cc1cccs1 (stereo not given),7.9,0.1,-2.5,·,-0.2,·,
COc1ccc(OC)c(-n2c(O)c(/C=C3\C=Nc4ccccc43)c(=O)[nH]c2=O)c1,20.2,0.0,21.6,0.1,-1.2,·,
N#CC1=C(N)Oc2c(c(=O)oc3ccccc23)C1c1cccnc1 (stereo not given),4.6,0.7,0.2,·,2.6,·,
CCOC(=O)[C@]12Cc3cc(Cl)ccc3[C@H]1N(C1CCCCC1)C(=O)c1cc(OC)ccc12,·,21.9,60.9*,0.7,·,·,ABHD5-PLIN5 conf=39.2*;HNF4 split-luc=58.1*
N#Cc1ccc(C(=O)N2Cc3cnnn3-c3ccccc3C2C#N)cc1 (stereo not given),-5.8,-2.6,9.1,0.1,-5.7,·,
COC(=O)[C@H]1[C@H](CO)[C@H]2Cn3c(ccc(C4=CCCC4)c3=O)[C@@H]1N2Cc1ccccn1,·,·,·,0.1,·,·,
O=C1c2cccc3cccc(c23)C(=O)N1/N=C/c1c(O)n(-c2ccccc2)c(=O)[nH]c1=O,-6.7,1.2,24.3*,0.1,-6.8,·,ABHD5-PLIN5 conf=12.8;HNF4 split-luc=17.8*
CCOc1cc(C2C(C#N)=C(N)Oc3c2c(=O)oc2ccccc32)ccc1OC(=O)c1cccs1 (stereo not given),0.5,31.3*,-2.7,0.2,1.1,22.9,
CCCCC(=O)N/N=C/c1c(O)n(CCc2ccccc2)c(=O)[nH]c1=O,0.6,-2.8,1.6,0.3,-2.2,·,
N#Cc1cccc(-c2ccc([C@H]3[C@H]4CN(C(=O)Cc5cccnc5)CCCCN4[C@H]3CO)cc2)c1,·,·,·,0.1,·,·,
COC(=O)[C@@H]1[C@@H](CO)[C@@H]2Cn3c(cccc3=O)[C@H]1N2Cc1nccs1,·,·,·,0.2,·,·,

# Source: PubChem BioAssay (several laboratories)
